Bridge positions count the residues as written; N and C are the ends. Peptide text beside a SMILES is read from it.

For this test, the target named is Melanocyte-stimulating hormone receptor (Mus musculus, UniProt Q01727). Briefly: Agonistic activity against mouse Melanocortin 1 Receptor. An outline of the steps: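 HEK-293 cells stably expressing the receptor (G418 selection), transiently transfected with a CRE/β-galactosidase reporter. Lysates read with ONPG at OD405 and normalized to protein content and forskolin (10^-4 M) response. EC50 from nonlinear least-squares fit, at least three independent experiments.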
Melanocyte-stimulating hormone receptor, sequence (Q01727 whole entry): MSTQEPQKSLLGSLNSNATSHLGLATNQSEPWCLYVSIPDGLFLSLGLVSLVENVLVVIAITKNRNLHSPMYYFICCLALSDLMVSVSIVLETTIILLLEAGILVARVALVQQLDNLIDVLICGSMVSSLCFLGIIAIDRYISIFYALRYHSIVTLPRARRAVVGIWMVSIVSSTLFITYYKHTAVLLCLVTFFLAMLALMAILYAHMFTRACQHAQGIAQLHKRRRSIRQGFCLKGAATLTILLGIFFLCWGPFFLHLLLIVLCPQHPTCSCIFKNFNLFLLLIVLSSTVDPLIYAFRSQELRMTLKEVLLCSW

Compound `C[C@@H]1NC(=O)[C@H](CC(N)=O)NC(=O)[C@H](Cc2ccccc2)NC(=O)[C@H](Cc2ccccc2)NC(=O)[C@H](CCCNC(=N)N)NC(=O)[C@@H](NC(=O)[C@@H](N)Cc2ccc(O)cc2)CSSC[C@@H](C(=O)N[C@@H](Cc2ccc(O)cc2)C(N)=O)NC(=O)[C@H](Cc2ccccc2)NC1=O` (H-YCRFFNAFCY-NH2; disulfide 2-9) came in with a 50% effective concentration (EC50) of 5.12 µM.
